ChEMBL document CHEMBL2150952 (J Med Chem, 2011)
The source made the active and inactive calls. No cut-off for these calls is given here.

Key:
Mus musculus [1] = test: Antidiabetic activity in po dosed diet-induced obese fasted C57BL6 mouse assessed as increase in glucose clearance administered 1 hr before glucose challenge measured 12 hrs thereafter by OGTT; format: functional; details: in the assay text read “2 hrs” for “12 hrs”
In short: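 Male C57/Bl6 mice were kept on a high fat diet for at least 14 weeks from 6 weeks of age, then fasted 16 h. Compound was given orally 1 h before a 2 g/kg oral glucose load.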

Mus musculus [2] = test: Antidiabetic activity in diet-induced obese C57BL6 mouse assessed as reduction in liver steatosis at 20 to 60 mg/kg, po BID measured on day 28; format: functional, organism-based
In short: (§1)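 eDIO mice (high fat diet for at least 18 weeks) were dosed orally bid for 28 days, with n = 8–10/group. At termination, livers were collected for histological steatosis assessment and triglyceride measurement.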

Mus musculus [3] = test: Antidiabetic activity in diet-induced obese C57BL6 mouse assessed as reduction in liver triglyceride level at 60 mg/kg, po BID; format: functional, organism-based; parameters: dose 60 mg/kg; in short: as §1
Mus musculus [4] = test: Antidiabetic activity in diet-induced obese C57BL6 mouse assessed as reduction in liver triglyceride level at 20 mg/kg, po BID; format: functional, organism-based; parameters: dose 20 mg/kg; in short: as §1
Liver [5] = test: Ratio drug uptake in liver to harderian gland of C57BL6 mouse at 10 mg/kg, po measured 6 hrs post dose; format: ADME, organism-based; parameters: dose 10 mg/kg, route oral; details: in vivo
In short: (§2)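 Single oral dose of 10 mg/kg in 0.5% methylcellulose to fed C57BL6 mice (n = 2). Animals sacrificed 6 h post dose. Plasma, liver, skin and Harderian gland collected. Tissues homogenized in MeCN/water with internal standard and drug quantified by LC-MS against a standard curve made in blank plasma. Concentration ratio calculated.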

Stearoyl-CoA desaturase = molecular target: T1, Stearoyl-CoA desaturase (Homo sapiens, UniProt O00767); test: Inhibition of SCD-1 activity in organic anion transporting polypeptides-deficient human HepG2 cells assessed as reduction in [I-14C] stearoyl CoA desaturation by scintillation counting; format: cell-based
T1 sequence (O00767 whole entry): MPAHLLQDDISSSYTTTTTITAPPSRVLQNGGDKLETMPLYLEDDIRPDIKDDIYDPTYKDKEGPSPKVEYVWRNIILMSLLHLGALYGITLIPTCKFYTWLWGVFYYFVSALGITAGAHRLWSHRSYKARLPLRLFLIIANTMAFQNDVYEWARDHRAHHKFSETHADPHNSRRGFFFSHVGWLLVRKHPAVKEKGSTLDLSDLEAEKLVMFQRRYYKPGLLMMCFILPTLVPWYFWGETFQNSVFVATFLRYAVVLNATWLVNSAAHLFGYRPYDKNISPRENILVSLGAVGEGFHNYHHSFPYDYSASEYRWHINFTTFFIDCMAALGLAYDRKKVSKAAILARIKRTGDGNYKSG

Acyl-CoA desaturase 1 [6] = molecular target: T2, Acyl-CoA desaturase 1 (Rattus norvegicus, UniProt P07308); test: Inhibition of SCD-1 activity in Sprague-Dawley rat Hepatocytes expressing organic anion transporting polypeptides assessed as reduction in [I-14C] […] desaturation by scintillation counting; format: cell-based, Hepatocyte
T2 sequence (P07308 whole entry): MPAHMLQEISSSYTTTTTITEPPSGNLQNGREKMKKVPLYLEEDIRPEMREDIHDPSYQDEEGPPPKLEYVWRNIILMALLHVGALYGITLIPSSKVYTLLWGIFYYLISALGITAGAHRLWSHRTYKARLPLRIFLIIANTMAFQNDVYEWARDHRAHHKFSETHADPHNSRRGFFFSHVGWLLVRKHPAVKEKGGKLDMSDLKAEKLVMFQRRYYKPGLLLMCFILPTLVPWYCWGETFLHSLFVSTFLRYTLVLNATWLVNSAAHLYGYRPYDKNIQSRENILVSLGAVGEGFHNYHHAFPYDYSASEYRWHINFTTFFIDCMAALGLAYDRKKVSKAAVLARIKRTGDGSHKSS
In short: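 Rat hepatocytes (4 × 10^6 cells/mL) were preincubated with compound for 15 min at 37 °C/5% CO2. 14C-stearic acid (final 0.5 μCi/mL) was then added for 1 h with shaking. Cells were washed, hydrolyzed in 2N NaOH at 75 °C for 1 h, acidified and extracted. Radiolabeled oleic and stearic acids were quantified by HPLC with flow scintillation detection. Mean of at least n = 3.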

HepG2 = test: Ratio IC50 for SCD-1 activity in organic anion transporting polypeptides-deficient human HepG2 cells to IC50 for SCD-1 activity in Sprague-Dawley rat Hepatocytes expressing organic anion transporting polypeptides; format: cell-based
In short: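 Cellular SCD IC50s measured in human HepG2 cells (lacking active OATPs) and in rat hepatocytes (active OATPs). Hepatocytes preincubated with compound for 15 min at 37 °C, then given 14C-stearic acid (final 0.5 μCi/ml) for 1 h with shaking. Lipids hydrolysed in 2N NaOH at 75 °C, acidified and extracted. Radiolabelled oleic and stearic acid resolved by HPLC with flow scintillation detection. Mean of at least n = 3. HepG2 IC50 divided by hepatocyte IC50.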

Acyl-CoA desaturase 1 [7] = molecular target: T2, Acyl-CoA desaturase 1; test: Inhibition of SCD-1 activity in Sprague-Dawley rat microsome assessed as reduction in [I-14C] stearoyl CoA desaturation by scintillation counting; format: microsomes
Mus musculus [8] = test: Antidiabetic activity in diet-induced obese C57BL6 mouse assessed as reduction in body weight gain at 1 mg/kg, po QD; format: functional; parameters: scale not given: the % may be the effect or the level left
In short: (§3)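 Male C57/Bl6 mice were fed a high fat diet for at least 18 weeks from 6 weeks of age, then given vehicle (1% methocel, bid) for 7 days and randomized by body weight. Oral dosing (qd or bid) ran for 28 days, with n = 8–10/group. Body weight, food intake and skin/eye scores were recorded twice weekly.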

Mus musculus [9] = test: Toxicity in diet-induced obese C57BL6 mouse assessed as reduction in food intake at 1 to 5 mg/kg, po QD; format: organism-based; parameters: dose 1-5 mg/kg, route oral; details: in vivo
In short: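 Obese male C57/Bl6 mice after at least 18 weeks of high fat diet and a 7-day vehicle run-in, randomized by body weight. Dosed orally at 1 or 5 mg/kg qd for 28 days (n = 8–10/group). Food consumption monitored twice weekly.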

Zone of skin = test: Drug level in skin of diet-induced obese C57BL6 mouse at 5 mg/kg, po QD; format: ADME, organism-based; parameters: dose 5 mg/kg, route oral; details: in vivo, read-out: Drug uptake
In short: (§4)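 eDIO mice were dosed orally for 4 weeks, either 20 mg/kg bid or 5 mg/kg qd. Liver, Harderian gland and skin were taken at trough at study termination, and compound concentration was measured by LC-MS.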

Mus musculus [10] = test: Toxicity in diet-induced obese C57BL6 mouse assessed as adverse effect in eye at 1 to 5 mg/kg, po QD; format: organism-based; parameters: dose 1-5 mg/kg, route oral; details: in vivo
Mus musculus [11] = test: Inhibition of SCD activity in liver of diet-induced obese C57BL6 mouse assessed as reduction in desaturation induces at 30 mg/kg, po BID; format: functional, organism-based; parameters: dose 30 mg/kg
Mus musculus [12] = test: Antidiabetic activity in diet-induced obese C57BL6 mouse assessed as reduction in glucose AUC at 1 to 15 mg/kg, po administered 1 hr before oral glucose administration measured 2 hrs thereafter; format: functional; details: dose mg/kg 1-15
[13] = Volume of distribution in fasted C57BL6 mouse at 2 mg/kg, iv and 10 mg/kg, po by LC-MS-MS analysis; format: ADME, organism-based; details: in vivo
In short: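 Fasted male C57BL6 mice given 2 mg/kg IV and 10 mg/kg PO. Plasma drug levels measured by LC-MS/MS, mean of n = 3 animals, and PK parameters derived from these.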

[14] = Clearance in fasted C57BL6 mouse at 2 mg/kg, iv and 10 mg/kg, po by LC-MS-MS analysis; format: ADME, organism-based; details: in vivo
In short: (§5)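 Fasted male C57BL6 mice received 2 mg/kg IV and 10 mg/kg PO. For the reference compound, IV was given as a solution in 60% PEG-200 and PO as a suspension in 1% methocel. Plasma levels were measured by LC-MS/MS. Values are the mean of n = 3 animals.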

[15] = AUC in plasma of fasted C57BL6 mouse at 2 mg/kg, iv and 10 mg/kg, po by LC-MS-MS analysis; format: ADME, organism-based; in short: as §5
[16] = Ratio drug uptake in liver to plasma of C57BL6 mouse at 10 mg/kg, po measured 6 hrs post dose; format: ADME, organism-based; parameters: dose 10 mg/kg, route oral; details: liver and plasma; in short: as §2
Mus musculus [17] = test: Antidiabetic activity in diet-induced obese C57BL6 mouse assessed as reduction in body weight gain at 5 mg/kg, po QD; format: functional; parameters: scale not given: the % may be the effect or the level left; in short: as §3
Liver [18] = test: Drug level in liver of diet-induced obese C57BL6 mouse at 5 mg/kg, po QD; format: ADME, organism-based; parameters: dose 5 mg/kg, route oral; details: in vivo, read-out: Drug uptake; in short: as §4
Mus musculus [19] = test: Antidiabetic activity in diet-induced obese C57BL6 mouse assessed as reduction in glucose AUC at 1 to 3 mg/kg, po administered 1 hr before oral glucose administration measured 2 hrs thereafter; format: functional; details: dose mg/kg 1-3
[20] = Cmax in plasma of fasted C57BL6 mouse at 2 mg/kg, iv and 10 mg/kg, po by LC-MS-MS analysis; format: ADME, organism-based; in short: as §5
Mus musculus [21] = test: Inhibition of SCD activity in liver of diet-induced obese C57BL6 mouse assessed as reduction in desaturation induces at 5 mg/kg, po QD; format: functional
Mus musculus [22] = test: Antidiabetic activity in po dosed diet-induced obese C57BL6 mouse assessed as reduction in body weight gain; format: functional, organism-based; in short: as §3
[23] = Drug level in harderian gland of diet-induced obese C57BL6 mouse at 5 mg/kg, po QD; format: ADME, organism-based; parameters: dose 5 mg/kg, route oral; details: in vivo, read-out: Drug uptake; in short: as §4
Mus musculus [24] = test: Antidiabetic activity in diet-induced obese C57BL6 mouse assessed as reduction in glucose AUC at 1 to 10 mg/kg, po administered 1 hr before oral glucose administration measured 2 hrs thereafter; format: functional; details: dose mg/kg 1-10
Mus musculus [25] = test: Inhibition of SCD activity in harderian gland of diet-induced obese C57BL6 mouse assessed as reduction in desaturation induces at 5 mg/kg, po QD; format: functional
Mus musculus [26] = test: Toxicity in diet-induced obese C57BL6 mouse assessed as adverse effect in skin at 1 to 5 mg/kg, po QD; format: organism-based; parameters: dose 1-5 mg/kg, route oral; details: in vivo
Mus musculus [27] = test: Inhibition of SCD activity in skin of diet-induced obese C57BL6 mouse assessed as reduction in desaturation induces at 5 mg/kg, po QD; format: functional

O=C(O)Cn1nnc(-c2cc(N3CCC(Oc4cc(F)ccc4Br)CC3)no2)n1
Activity (Mus musculus [1]): Dose-dependent effect
Activity (Mus musculus [2]): Active
Activity (Mus musculus [3]): inactive
Activity (Mus musculus [4]): Active

Fc1ccc(Br)c(OC2CCN(c3nnc(-c4nn[nH]n4)s3)CC2)c1
Ratio (Liver [5]): 26
IC50 (Stearoyl-CoA desaturase): 12600 nM
IC50 (Acyl-CoA desaturase 1 [6]): 3070 nM
Ratio IC50 (HepG2): 4
IC50 (Acyl-CoA desaturase 1 [7]): 34 nM

Cc1nnc(-c2ccc(N3CCC(Oc4ccccc4C(F)(F)F)CC3)nn2)s1
Ratio (Liver [5]): 1.5
Activity (Mus musculus [8]): 10%
Activity (Mus musculus [9]): Non-toxic
Activity (Mus musculus [1]): Dose-dependent effect
ED50 (Mus musculus [1]): 3 mg/kg
IC50 (Stearoyl-CoA desaturase): 21 nM
concentration (Zone of skin): 4 µM
IC50 (Acyl-CoA desaturase 1 [6]): 157 nM
Activity (Mus musculus [10]): Toxic
inhibition (Mus musculus [11]): Active
inhibition (INH) (Mus musculus [12]): 75%
Vd [13]: 7 L/kg
clearance [14]: 15 mL/min/kg
AUC [15]: 19 µM·h
Kp at 6 h [16]: 14
Ratio IC50 (HepG2): 0.14
Activity (Mus musculus [17]): 20%
concentration (Liver [18]): 10 µM
inhibition (INH) (Mus musculus [19]): 55%
Cmax [20]: 1.3 µM
inhibition in vivo at 5 mg/kg (Mus musculus [21]): 56%
Activity (Mus musculus [22]): Dose-dependent effect
concentration [23]: 5 µM
inhibition (INH) (Mus musculus [24]): 62%
inhibition in vivo at 5 mg/kg (Mus musculus [25]): 92%
Activity (Mus musculus [26]): Toxic
IC50 (Acyl-CoA desaturase 1 [7]): 2 nM
inhibition in vivo at 5 mg/kg (Mus musculus [27]): 25%
